This passage reports IC50, Ki and Activity results from ChEMBL document CHEMBL2177096, “Sulfonyl fluoride inhibitors of fatty acid amide hydrolase” (J Med Chem, 2012).

Each structure is given as a SMILES string. Where only a bound is given, the exact number is not on record here.

Assay [1] in a line: Inhibition of rat FAAH deltaTM mutant expressed in Escherichia coli using AAMCA as substrate after 15 mins by medium throughput fluorescent assay.
Assay [2] concerns the target Cannabinoid receptor 2 (Mus musculus, UniProt P47936). Nature of the assay: Displacement of [3H]CP-55,940 from mouse CB2 receptor expressed in HEK293 cells. Type of assay: cell-based. In outline:
(§1)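 Membranes from rat brain (CB1) or from HEK293 cells overexpressing mouse CB2 were used, with [3H]CP-55,940 as radioligand. Data fitted by nonlinear regression. Ki values come from three independent experiments run in duplicate and are given as the mean of the three.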

Assay [3] deals with Cannabinoid receptor 1 (Rattus norvegicus, UniProt P20272). Nature of the assay: Displacement of [3H]CP-55,940 from CB1 receptor in rat brain homogenates. Format: tissue-based. The method in brief:
as §1

For assay [4], the target named is T1, Monoglyceride lipase (Homo sapiens, UniProt Q99685).
T1 sequence (Q99685 whole entry): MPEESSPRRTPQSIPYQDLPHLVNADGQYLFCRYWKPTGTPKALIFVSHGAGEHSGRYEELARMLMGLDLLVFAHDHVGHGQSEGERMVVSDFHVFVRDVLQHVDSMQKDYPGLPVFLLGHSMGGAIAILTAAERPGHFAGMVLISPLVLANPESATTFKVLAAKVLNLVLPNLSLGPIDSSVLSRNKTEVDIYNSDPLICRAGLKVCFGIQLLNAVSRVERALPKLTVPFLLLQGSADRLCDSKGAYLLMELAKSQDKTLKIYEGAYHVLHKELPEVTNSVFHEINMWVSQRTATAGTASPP
Nature of the assay: Inhibition of recombinant human hexahistidine-tagged MGL expressed in Escherichia coli using AHMMCE as substrate after 15 mins by medium throughput fluorescent assay.

For assay [5], the species on record is Rattus norvegicus. The assay can be described thus: Irreversible inhibition of rat FAAH deltaTM mutant expressed in Escherichia coli assessed as recovery of enzyme activity using AAMCA as substrate at 40 times IC50 treated for 1 hr measured after 80 mins of rapid dilution by medium throughput fluorescent assay. Also noted: scale not given: the % may be the effect or the level left.

Assay [6] in a line: Inhibition of human FAAH deltaTM mutant expressed in Escherichia coli using AAMCA as substrate after 15 mins by medium throughput fluorescent assay.

Chain of Cannabinoid receptor 2 (P47936 whole entry): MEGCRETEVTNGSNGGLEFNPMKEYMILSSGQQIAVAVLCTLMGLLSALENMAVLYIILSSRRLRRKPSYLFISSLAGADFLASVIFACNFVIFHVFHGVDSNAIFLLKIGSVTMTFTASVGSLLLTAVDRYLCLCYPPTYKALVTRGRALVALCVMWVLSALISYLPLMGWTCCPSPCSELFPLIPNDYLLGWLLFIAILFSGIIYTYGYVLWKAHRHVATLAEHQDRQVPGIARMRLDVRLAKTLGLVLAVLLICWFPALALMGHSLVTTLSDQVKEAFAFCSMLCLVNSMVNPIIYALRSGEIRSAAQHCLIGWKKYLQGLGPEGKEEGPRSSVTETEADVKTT
Chain of Cannabinoid receptor 1 (P20272 whole entry): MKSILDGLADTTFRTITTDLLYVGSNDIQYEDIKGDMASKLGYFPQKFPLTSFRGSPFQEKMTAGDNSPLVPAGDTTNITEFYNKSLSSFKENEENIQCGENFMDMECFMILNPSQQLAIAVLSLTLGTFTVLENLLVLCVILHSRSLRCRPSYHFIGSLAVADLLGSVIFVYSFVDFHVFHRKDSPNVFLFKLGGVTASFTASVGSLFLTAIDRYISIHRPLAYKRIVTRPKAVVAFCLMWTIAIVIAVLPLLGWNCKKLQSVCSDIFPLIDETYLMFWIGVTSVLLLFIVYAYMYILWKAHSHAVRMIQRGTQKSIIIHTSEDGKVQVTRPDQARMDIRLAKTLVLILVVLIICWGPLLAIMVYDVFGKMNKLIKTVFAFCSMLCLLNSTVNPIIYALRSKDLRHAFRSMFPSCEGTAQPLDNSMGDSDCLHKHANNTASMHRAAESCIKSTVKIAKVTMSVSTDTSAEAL

In assay [1], `O=S(=O)(F)CCCCCCc1ccccc1` returned an IC50 of 0.0377 µM.

Regarding `O=S(=O)(F)CCCCCCCc1ccc(O)cc1`, the inhibition constant (Ki) in assay [2] worked out at 0.698 µM; in assay [3] it was 0.163 µM.

The molecule `O=S(=O)(F)CCCCc1ccccc1` returned a concentration for half-maximal inhibition (IC50) in assay [1] of 0.0882 µM.

In turn, `O=S(=O)(F)CCCCCCCc1ccccc1O` returned an IC50 in assay [1] of 0.0012 µM.

Regarding `O=S(=O)(F)CCCCCCCc1cccc(OCc2ccccc2)c1`, the Ki in assay [2] was found to be 0.099 µM; in assay [3], 0.335 µM.

In the case of `O=S(=O)(F)CCCCCCCc1ccccc1`, the 50% inhibitory concentration (IC50) in assay [1] was 0.037 µM.

For the molecule `O=S(=O)(F)CCCCCc1ccccc1`, in assay [1], 0.0504 µM corresponded to half-maximal inhibition (IC50).

`O=S(=O)(F)CCCc1ccccc1` came in with an IC50 in assay [1] of 0.205 µM.

With `O=S(=O)(F)CCCCCc1ccc(OCc2ccccc2)cc1`, the Ki in assay [2] turned out to be 0.194 µM; in assay [3], 0.118 µM. This molecule also displayed a concentration for half-maximal inhibition (IC50) in assay [1] of 0.0015 µM.

Take `O=S(=O)(F)CCCCOc1ccc(OCc2ccccc2)cc1`: the figures for the Ki in assay [2] and in assay [3] were 0.203 µM and 0.104 µM, respectively. Moreover, the midpoint of inhibition in assay [1], the IC50, lay at 0.0012 µM.

`O=S(=O)(F)CCCCCCCc1ccccc1OCc1ccccc1` had an IC50 in assay [1] of 0.0043 µM.

Molecule `O=S(=O)(F)CCCCCCCc1cccc(O)c1` returned an IC50 in assay [1] of 0.0025 µM.

`O=S(=O)(F)CCCCCCCCc1ccccc1`: the IC50 in assay [1] came out at 0.176 µM.

For `COS(=O)(=O)CCCCCCCc1ccc(OCc2ccccc2)cc1`, the figures for the IC50 in assay [4] and in assay [1] were greater than 5 µM and 0.269 µM, respectively.

Consider `O=S(=O)(F)CCCCCc1ccc(O)cc1`, for which the Activity in assay [5] amounted to 8%. Besides, the IC50 is 0.0051 µM in assay [6] and 0.0028 µM in assay [1]. In addition, the Ki in assay [2] is 0.577 µM; in assay [3], 0.192 µM.
